Experimental findings from ChEMBL document CHEMBL1149490, “SAR of biphenyl carboxamide ligands of the human melanin-concentrating hormone receptor 1 (MCH R1): discovery of antagonist SB-568849” (Bioorg Med Chem Lett, 2006) are described below.

Structures are written as SMILES. Converted amounts (≈) assume the structure as drawn. The source made the active and inactive calls. No cut-off for these calls is given here.

A word on the Ki: it is a measure of affinity in units of concentration, obtained from inhibition or displacement. Lower therefore signals tighter binding. Usually clearance stands for the volume of plasma or blood freed of the substance per unit of time. The solubility is the concentration that dissolves in the medium under given conditions. Low values mean little dissolved substance, high ones much dissolved substance. What is called pKb is the Kb on a negative log10 scale, so that one unit is a factor of ten. The bioavailability is the share of a dose that reaches the circulation, judged against a reference dose that is usually intravenous. A lower bioavailability goes with poor availability. A word on the AUC: it is concentration integrated over time. Read a low AUC as low exposure.

The target in series [1] is T1, Melanin-concentrating hormone receptor 1 (Homo sapiens, UniProt Q99705). Description: Displacement of radiolabeled iodo-MCH from human MCHR1 expressed in HEK293 cells. The format is cell-based.
T1 sequence (Q99705 whole entry): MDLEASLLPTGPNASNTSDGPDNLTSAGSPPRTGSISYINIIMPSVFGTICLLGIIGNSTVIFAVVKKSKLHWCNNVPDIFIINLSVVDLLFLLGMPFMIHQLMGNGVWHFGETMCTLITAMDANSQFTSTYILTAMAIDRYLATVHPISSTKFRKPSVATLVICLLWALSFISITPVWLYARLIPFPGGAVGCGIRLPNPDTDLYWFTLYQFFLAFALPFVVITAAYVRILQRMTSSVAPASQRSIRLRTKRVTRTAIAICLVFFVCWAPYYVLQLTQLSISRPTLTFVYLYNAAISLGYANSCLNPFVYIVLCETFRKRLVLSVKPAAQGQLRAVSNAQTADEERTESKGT
In series [2] the test system is Liver microsomes. Put plainly: Intrinsic clearance in rat liver microsome. The format is ADME. Summed up:
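Rat liver microsomes at 0.5 mg/mL protein, starting compound 0.5 µM. Compound loss followed as a concentration-time profile. First-order rate constant K taken from the profile; CLi = K·V, scaled and given in mL/min/g liver.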

Series [3] is described as follows: Clearance in rat at 0.3 mg/kg/hr, iv. The format is ADME, organism-based. Set-up: route intravenous. Conditions: in vivo. Summed up: (§1)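 Rats given compound dissolved in 2% (v/v) DMSO in 5% (w/v) aqueous dextrose by constant iv infusion over 12 h, target 0.3 mg free base/kg/h, for steady-state brain:blood measurement. Blood clearance is the initial elimination rate from blood per unit body mass after this iv dosing.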

The nature of series [4]: Ratio of drug level in brain against blood in rat 0.3 mg/kg/hr, iv. It counts as ADME, organism-based. Set-up: route intravenous. The settings on record: read-out: BBR. The procedure, abridged: as §1
A short description of series [5]: Solubility of the compound. The format is physicochemical.
Series [6] deals with T1, Melanin-concentrating hormone receptor 1. Put plainly: Antagonist activity at human MCHR1 expressed in HEK293 cells assessed as inhibition of MCH-stimulated calcium mobilization. It counts as functional, cell-based. The procedure, abridged:
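Stably transfected HEK293 cells re-seeded on poly-D-lysine and grown 24 h, loaded with fluorescent indicator in assay buffer plus probenecid, washed, then exposed to compound for 30 min. FLIPR readings taken before and after an EC80 concentration of MCH. Apparent pKb fitted to the MCH response with a 4-parameter logistic equation.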
A general note: Calcium flux is commonly read through the fluorescence of an indicator in the cells.

For series [7], the target named is T2, 5-hydroxytryptamine receptor 2C (Homo sapiens, UniProt P28335).
T2 sequence (P28335 whole entry): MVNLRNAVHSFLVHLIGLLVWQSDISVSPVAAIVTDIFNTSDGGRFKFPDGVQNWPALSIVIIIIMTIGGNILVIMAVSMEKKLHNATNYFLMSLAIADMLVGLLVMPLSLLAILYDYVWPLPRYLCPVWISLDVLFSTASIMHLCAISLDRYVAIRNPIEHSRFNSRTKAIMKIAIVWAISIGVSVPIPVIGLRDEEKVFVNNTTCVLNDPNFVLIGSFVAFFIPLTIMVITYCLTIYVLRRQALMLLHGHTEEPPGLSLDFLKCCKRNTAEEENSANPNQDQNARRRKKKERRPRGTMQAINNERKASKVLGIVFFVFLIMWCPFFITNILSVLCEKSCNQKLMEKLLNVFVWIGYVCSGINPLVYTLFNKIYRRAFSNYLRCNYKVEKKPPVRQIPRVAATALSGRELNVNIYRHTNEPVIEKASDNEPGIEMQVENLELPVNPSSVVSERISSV
Put plainly: Binding affinity to 5HT2C receptor.

The nature of series [8]: Solubility in artificial cerebrospinal fluid. It counts as physicochemical.
Series [9] is described as follows: Solubility in water. It counts as physicochemical.
A short description of series [10]: Oral bioavailability in Sprague-Dawley rat. It counts as ADME, organism-based. Conditions: in vivo. The procedure, abridged:
(§2)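 Cannulated Sprague-Dawley rats (n ≥ 3), crossover over two study days: iv infusion of buffered compound at 10 mL/kg/h, target 1.0 mg pfb/kg, blood sampled up to 24 h. After ≥2 days recovery, oral gavage of a suspension in aq methylcellulose (1.5 mg pfb/mL, 2 mL/kg), target 3 mg pfb/kg, blood sampled pre-dose and up to 27 h.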

A short description of series [11]: AUC in Sprague-Dawley rat. The format is ADME, organism-based. The settings on record: plasma. Summed up: as §2
Series [12] deals with Melanin-concentrating hormone receptor (Homo sapiens) (UniProt Q969V1+Q99705). Description: Antagonizing effect on MCH-stimulated CRF release in rat hypothalamus. It counts as functional, tissue-based. The settings on record: target entry is the homologue from another species.
Chain of Melanin-concentrating hormone receptor (Homo sapiens) (Q969V1 whole entry, looked up): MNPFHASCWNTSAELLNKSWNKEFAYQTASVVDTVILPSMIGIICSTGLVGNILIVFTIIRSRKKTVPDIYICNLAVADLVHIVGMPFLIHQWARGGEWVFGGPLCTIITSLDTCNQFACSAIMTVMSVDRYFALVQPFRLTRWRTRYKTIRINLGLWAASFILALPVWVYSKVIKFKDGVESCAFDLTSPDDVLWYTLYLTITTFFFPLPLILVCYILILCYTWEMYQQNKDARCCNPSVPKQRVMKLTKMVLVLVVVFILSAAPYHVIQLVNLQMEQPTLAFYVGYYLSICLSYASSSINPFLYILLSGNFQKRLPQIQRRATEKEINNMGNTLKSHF
Chain of Melanin-concentrating hormone receptor (Homo sapiens) (Q99705 whole entry, looked up): as the sequence (Q99705 whole entry) above

Compound `COc1cc(NC(=O)c2ccc(C3CCCCC3)cc2)ccc1OCCN(C(C)C)C(C)C` gave a Ki in [1] of 25.1 nM.
In series [1], `CCN(CC)CCOc1ccc(NC(=O)c2ccc(-c3ccccc3)cc2)cc1C(C)O` (stereo not given) showed a Ki of 251 nM.
`COc1cc(N(C)C(=O)c2cccc(Oc3ccccc3)c2)ccc1OCCN(C(C)C)C(C)C`: affinity in [1] was put at a Ki of 398 nM.
Turning to `CCN(CC)CCOc1ccc(N(CC)C(=O)c2ccc(-c3ccccc3)cc2)cc1OC`, the Ki in series [1] was 251 nM.
`COc1cc(N(C)C(=O)c2ccc(Cc3ccccc3)cc2)ccc1OCCN(C(C)C)C(C)C` showed a Ki in [1] of 79.4 nM.
In [1], `COc1cc(N(C)S(=O)(=O)c2ccc(-c3ccccc3)cc2)ccc1OCCN(C(C)C)C(C)C` had a Ki greater than 10000 nM.
Same read-out and setting: the figure for `COc1cc(NC(=O)c2ccc(C(C)(C)C)cc2)ccc1OCCN(C(C)C)C(C)C` is greater than 10000 nM.
As to `CCN(CC)CCOc1ccc(NC(=O)c2ccc(-c3ccccc3)cc2)cc1OC`, in series [2], the CL came out at 4 mL/min/g. For the same compound, the Ki in [1] was 31.6 nM.
Consider `COc1cc(NC(=O)c2ccc(-c3ccccc3)cc2)ccc1OCCN(C)Cc1ccccc1`, for which, in [1], the Ki is 50.1 nM.
For the compound `CC(C)N(CCOc1ccc(NC(=O)c2ccc(-c3ccccc3)cc2)cc1F)C(C)C`, the Ki in series [1] was 398 nM.
In series [3], `COc1cc(NC(=O)c2ccc(-c3ccccc3)cc2)ccc1OCCN(C(C)C)C(C)C` came in with a clearance of 67 mL/min/kg. Also, the CL in [2] is 9 mL/min/g. For the same compound, in series [4], the Kp came out at 2.7. The Ki was 31.6 nM in [1] and 158 nM in series [7]. Also, the solubility in series [5] is 4 µg/mL (≈ 8.96 µM). The pKb in series [6] amounted to 7.5.
In the case of `CCN(CC)CCOc1ccc(NC(=O)c2ccc(-c3ccccc3)cc2)cc1C(C)=O`, the affinity in series [1] corresponds to a Ki of 31.6 nM.
The same measure, in the same setting: the same measure for `COc1cc(NC(=O)c2ccccc2)ccc1OCCN(C(C)C)C(C)C`: greater than 10000 nM; for `COc1cc(NC(=O)c2cccc(-c3ccccc3)c2)ccc1OCCN(C(C)C)C(C)C`: 5010 nM; for `COc1cc(N(C)C(=O)c2ccc(C3CCCCC3)cc2)ccc1OCCN(C(C)C)C(C)C`: 100 nM.
In the case of `COc1cc(NC(=O)c2cccc(Cc3ccccc3)c2)ccc1OCCN(C(C)C)C(C)C`, in series [1], the inhibition constant (Ki) is 158 nM. This Ki lies about 1.6-fold higher than the previous one.
As to `CC(C)N(CCOc1ccc(NC(=O)c2ccc(-c3ccccc3)cc2)cc1)C(C)C`, the Ki in series [1] is 63.1 nM.
`COc1cc(N(C)C(=O)c2ccc(-c3ccccc3)cc2)ccc1OCCN(C(C)C)C(C)C`: the CL in [2] stood at 19 mL/min/g. The solubility in series [8] and in series [9] was greater than 500 µg/mL throughout. Besides, in [1], the affinity corresponds to a Ki of 15.8 nM.
In the case of `CCc1cc(NC(=O)c2ccc(-c3ccccc3)cc2)ccc1OCCN(CC)CC`, affinity in series [1] was put at a Ki of 50.1 nM.
The compound `Cc1cc(OCCN(C(C)C)C(C)C)ccc1NC(=O)c1ccc(-c2ccccc2)cc1` showed a Ki in series [1] of 25.1 nM.
The compound `CCN(CC)CCOc1ccc(N(C)C(=O)c2ccc(-c3ccccc3)cc2)cc1OC` returned a clearance in series [3] of 51 mL/min/kg. For the same compound, the CL in [2] worked out at 5 mL/min/g. Besides, the Kp in series [4] turned out to be 0.1. In [1], this compound had an inhibitory constant (Ki) of 20 nM.
Turning to `COc1cc(N(C)C(=O)c2ccc(-c3ccccc3)cc2)ccc1OCCN1CCCC1`, the clearance in series [3] was 57 mL/min/kg. Moreover, the CL in series [2] was 2 mL/min/g. Further, in series [4], the Kp was found to be 0.1. The compound also had a Ki in [1] of 20 nM.
Regarding `Cc1cc(NC(=O)c2ccc(-c3ccccc3)cc2)ccc1OCCN(C(C)C)C(C)C`, affinity in series [1] was put at a Ki of 63.1 nM.
Turning to `COc1cc(NC(=O)c2ccc(-c3ccccc3C)cc2)ccc1OCCN(C(C)C)C(C)C`, in series [1], the Ki is 39.8 nM. This Ki lies about 1.6-fold lower than the previous one.
The compound `COc1cc(NC(=O)c2ccc(Br)cc2)ccc1OCCN(C(C)C)C(C)C` had a Ki in [1] greater than 6310 nM.
Consider `COc1cc(NS(=O)(=O)c2ccc(-c3ccccc3)cc2)ccc1OCCN1CCCC1`, for which the Ki in [1] is greater than 10000 nM.
As for `COc1cc(NC(=O)c2ccc(Oc3ccccc3)cc2)ccc1OCCN(C(C)C)C(C)C`, affinity in series [1] was put at a Ki of 200 nM. This counts as sub-micromolar.
For `COc1cc(NC(=O)c2ccc(-c3ccccc3)cc2C)ccc1OCCN(C(C)C)C(C)C`, the Ki in [1] is 126 nM.
With `CCN(CC)CCOc1ccc(N(C)C(=O)c2ccc(-c3ccc(C(F)(F)F)cc3)cc2)cc1OC`, the clearance in series [3] is 16 mL/min/kg. For the same compound, in [10], the bioavailability amounted to 30%. Also, in series [2], the CL came to 4 mL/min/g. The Kp in series [4] was 1. In series [1], this compound showed an inhibition constant Ki of 20 nM. Also, the AUC in series [11] was 2.37 µM·h. In addition, the outcome in series [12] was Active.
With `COc1cc(NC(=O)c2ccc(-c3cccc(C(F)(F)F)c3)cc2)ccc1OCCN(C(C)C)C(C)C`, the affinity in series [1] corresponds to a Ki of 251 nM.
`COc1cc(NC(=O)c2ccc(-c3ccccc3)cc2)ccc1OCCN1CCCCC1` gave an inhibition constant (Ki) in [1] of 39.8 nM.
As to `COc1cc(NC(=O)c2ccc(-c3ccccc3)cc2)ccc1OCCN1CCCC1`, the CL in [2] was determined as 2 mL/min/g. The affinity in series [1], expressed as Ki, was 31.6 nM.
`COc1cc(NC(=O)c2cccc(Oc3ccccc3)c2)ccc1OCCN(C(C)C)C(C)C` gave a Ki in series [1] of 79.4 nM.
Still for that read-out and setting: the same measure for `COc1cc(NC(=O)c2ccc(-c3ccccc3)cc2)ccc1OCCN(C)C`: 50.1 nM.
Compound `COc1cc(NC(=O)c2ccc(-c3ccccc3)c(C)c2)ccc1OCCN(C(C)C)C(C)C` had a Ki in [1] of 158 nM.
`COc1cc(NC(=O)c2cccc(C(=O)c3ccccc3)c2)ccc1OCCN(C(C)C)C(C)C`: in series [1], the Ki is greater than 10000 nM.
In [1], `COc1cc(NC(=O)c2ccc(-c3ccc(C(F)(F)F)cc3)cc2)ccc1OCCN(C(C)C)C(C)C` gave a Ki of 79.4 nM.
